Measured values as given in ChEMBL document CHEMBL3867450, “Synthesis of Natural Acylphloroglucinol-Based Antifungal Compounds against Cryptococcus Species” (J Nat Prod, 2016).
In brackets after ≈: the same amount, converted by molar mass.

What was measured:
[1] = tested on: Cryptococcus bacillisporus; assay: Antifungal activity against Cryptococcus gattii ATCC 32609 assessed as growth inhibition measured after 72 hrs by CLSI method; type: functional; conditions: ATCC 32609, 72 h
In short: (§1)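 Susceptibility testing by a modified CLSI (formerly NCCLS) method against C. neoformans ATCC 90113, C. neoformans H99 (from Duke University) or C. gattii ATCC 32609. The top test concentration was 20 μg/mL. MIC is the lowest concentration allowing no detectable growth. IC50 is the concentration giving 50% growth inhibition.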

[2] = Selectivity index, ratio of IC50 for pig LLC-PK1 cells to MIC for Cryptococcus neoformans ATCC 90113; type: toxicity, cell-based; conditions: read-out: Selectivity Index
In short: (§2)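 Selectivity index is the mammalian-cell IC50 (neutral red assay, Vero or LLC-PK1) divided by the MIC against C. neoformans ATCC 90113 (modified CLSI method).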

Cryptococcus neoformans [3] = assay: Antifungal activity against Cryptococcus neoformans H99 assessed as growth inhibition measured after 72 hrs by CLSI method; type: functional; conditions: var grubii H99 ; in short: as §1
[4] = Cytotoxicity against African green monkey Vero cells assessed as reduction in viable cells measured after 48 hrs by neutral red dye-based method; type: toxicity, cell-based; conditions: African green monkey (Chlorocebus sabaeus)
In short: (§3)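 Vero (African green monkey kidney […]) and LLC-PK1 (pig kidney epithelial) cells were scored for viability by neutral red uptake. The top test concentration was 50 μg/mL. IC50 is the concentration causing 50% growth inhibition of the mammalian cells.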

[5] = Cytotoxicity against pig LLC-PK1 cells assessed as reduction in viable cells measured after 48 hrs by neutral red dye-based method; type: toxicity, cell-based; conditions: pig (Sus scrofa); in short: as §3
[6] = Antifungal activity against Cryptococcus neoformans ATCC 90113 assessed as growth inhibition measured after 72 hrs by CLSI method; type: functional; in short: as §1
[7] = Antifungal activity against Cryptococcus neoformans ATCC 90113 assessed as growth inhibition at 20 ug/ml measured after 72 hrs by CLSI method; type: functional
In short: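 Primary screen against C. neoformans ATCC 90113 by a modified CLSI method at 20 μg/mL. Growth inhibition above 50% at this concentration was scored as active and taken to further testing.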

[8] = Selectivity index, ratio of IC50 for African green monkey Vero cells to MIC for Cryptococcus neoformans ATCC 90113; type: toxicity, cell-based; conditions: read-out: Selectivity Index; in short: as §2
Staphylococcus aureus = assay: Antibacterial activity against Staphylococcus aureus ATCC 29213 by CLSI method; type: functional
[9] = tested on: Cryptococcus bacillisporus; assay: Antifungal activity against Cryptococcus gattii ATCC 32609 assessed as growth inhibition at 20 ug/ml measured after 72 hrs by CLSI method; type: functional; conditions: ATCC 32609, 72 h, read-out: GI
Cryptococcus neoformans [10] = assay: Antifungal activity against Cryptococcus neoformans ATCC 90113 assessed as growth inhibition at 20 ug/ml measured after 72 hrs by CLSI method; conditions: read-out: GI

SMILES | MIC [1] | selectivity ratio [2] | MIC (Cryptococcus neoformans [3]) | IC50 at 48 h [4] | IC50 at 48 h [5] | MIC [6] | growth inhibition (GI) [7] | selectivity ratio [8] | MIC (Staphylococcus aureus) | inhibition of growth at 20 µg/mL [9] | inhibition of growth at 20 µg/mL (Cryptococcus neoformans [10])
CCCC(=O)c1c(O)cc(O)c(CC=C(C)C)c1O | 5 µg/mL (≈ 18.9 µM) | 8.5 | 8.3 µg/mL (≈ 31.4 µM) | 16.3 µg/mL (≈ 61.7 µM) | 28 µg/mL (≈ 106 µM) | 3.3 µg/mL (≈ 12.5 µM) | > 50% | 4.9 | – | – | –
CC(C)C(=O)c1c(O)cc(O)c(Cc2ccccc2)c1O | 10 µg/mL (≈ 34.9 µM) | 4.3 | 16.7 µg/mL (≈ 58.3 µM) | 28 µg/mL (≈ 97.8 µM) | 28.5 µg/mL (≈ 99.5 µM) | 6.7 µg/mL (≈ 23.4 µM) | > 50% | 4.2 | – | – | –
CCCC(=O)c1c(O)cc(O)cc1O | – | – | – | – | – | – | < 50% | – | – | – | –
CC(C)C(=O)c1c(O)cc(O)c(Cc2ccc(C(C)C)cc2)c1O | 2.1 µg/mL (≈ 6.39 µM) | > 33.3 | 2.1 µg/mL (≈ 6.39 µM) | > 50 µg/mL | > 50 µg/mL | 1.5 µg/mL (≈ 4.57 µM) | > 50% | > 33.3 | 10 µg/mL (≈ 30.4 µM) | – | –
CC(C)C(=O)c1c(O)cc(OCc2ccc(C(C)C)cc2)cc1O | – | – | – | – | – | – | < 50% | – | – | – | –
CC(C)C(=O)c1c(O)cc(O)c(C(=O)C(C)C)c1O | 2.1 µg/mL (≈ 7.89 µM) | 7 | 3.3 µg/mL (≈ 12.4 µM) | 11.5 µg/mL (≈ 43.2 µM) | 17.5 µg/mL (≈ 65.7 µM) | 2.5 µg/mL (≈ 9.39 µM) | > 50% | 4.6 | 1.3 µg/mL (≈ 4.88 µM) | – | –
CC(C)C(=O)c1c(O)cc(O)cc1OCC(=O)NC(C)(C)C | – | – | – | – | – | – | < 50% | – | – | – | –
CCOC(=O)Cc1c(O)cc(O)c(C(=O)C(C)C)c1O | – | – | – | – | – | – | < 50% | – | – | < 50% | < 50%
CC(C)C(=O)c1c(O)cc(O)cc1OCc1c(Cl)cccc1Cl | 5 µg/mL (≈ 14.1 µM) | 4.2 | 5 µg/mL (≈ 14.1 µM) | 32.5 µg/mL (≈ 91.5 µM) | 34.5 µg/mL (≈ 97.1 µM) | 8.3 µg/mL (≈ 23.4 µM) | > 50% | 3.9 | – | – | –
CC(C)C(=O)c1c(O)cc(OCc2c(F)cccc2Cl)cc1O | – | – | – | – | – | – | < 50% | – | – | – | –
OC(Cn1cncn1)(Cn1cncn1)c1ccc(F)cc1F [FLUCONAZOLE] | 25 µg/mL (≈ 81.6 µM) | – | 12.5 µg/mL (≈ 40.8 µM) | – | – | 6.3 µg/mL (≈ 20.6 µM) | – | – | – | – | –
CC(C)=CCC/C(C)=C/CC/C(C)=C/Cc1c(O)cc(O)c(C(=O)C(C)C)c1O | 7.5 µg/mL (≈ 18.7 µM) | 3.6 | 5 µg/mL (≈ 12.5 µM) | 25 µg/mL (≈ 62.4 µM) | 27 µg/mL (≈ 67.4 µM) | 7.5 µg/mL (≈ 18.7 µM) | > 50% | 3.3 | – | – | –
COc1cc(C(=O)c2c(O)cc(O)c(C(=O)C(C)C)c2O)cc(OC)c1OC | – | – | – | – | – | – | < 50% | – | – | < 50% | < 50%
CC(C)=CCC/C(C)=C/Cc1c(O)cc(O)c(C(=O)C(C)C)c1O | 1 µg/mL (≈ 3.01 µM) | 14.4 | 1.7 µg/mL (≈ 5.11 µM) | 22.5 µg/mL (≈ 67.7 µM) | 24.5 µg/mL (≈ 73.7 µM) | 1.7 µg/mL (≈ 5.11 µM) | > 50% | 13.2 | – | – | –
CC(C)C(=O)c1c(O)cc(O)c(C(=O)c2ccc(F)cc2)c1O | 6.7 µg/mL (≈ 21 µM) | 3.3 | 11.7 µg/mL (≈ 36.8 µM) | 13.5 µg/mL (≈ 42.4 µM) | 27.5 µg/mL (≈ 86.4 µM) | 8.3 µg/mL (≈ 26.1 µM) | > 50% | 1.6 | – | – | –
CC(C)C(=O)c1c(O)cc(O)c(Cc2ccc([N+](=O)[O-])cc2)c1O | 5 µg/mL (≈ 15.1 µM) | 4.2 | 10 µg/mL (≈ 30.2 µM) | 18 µg/mL (≈ 54.3 µM) | 28 µg/mL (≈ 84.5 µM) | 6.7 µg/mL (≈ 20.2 µM) | > 50% | 2.7 | – | – | –
CCCC(=O)c1c(O)cc(O)c(C(=O)c2ccccc2)c1O | 5 µg/mL (≈ 16.6 µM) | 4 | 6.7 µg/mL (≈ 22.3 µM) | 14.3 µg/mL (≈ 47.6 µM) | 27 µg/mL (≈ 89.9 µM) | 6.7 µg/mL (≈ 22.3 µM) | > 50% | 2.1 | – | – | –
C#CCc1c(O)cc(O)c(C(=O)C(C)C)c1O | – | – | – | – | – | – | < 50% | – | – | < 50% | < 50%
